Measured values of several laboratories.
KCNH2: Voltage-gated inwardly rectifying potassium channel KCNH2 (KCNH2, Homo sapiens, UniProt Q12809)
UGT2B7: UDP-glucuronosyltransferase 2B7 (UGT2B7, Homo sapiens, UniProt P16662)

O=c1c2ccccc2c(Cc2ccc(Cl)cc2)nn1C1CCCNCC1 (centres unmarked) — inhibition (KCNH2; ion current, inhibitor, patch clamp; HEK293; 10 µM): 97%
C[C@@H](Cn1ccc(-c2ccc(C#N)c(Cl)c2)n1)NC(=O)c1cc([C@@H](C)O)[nH]n1 — IC50 (UGT2B7; enzyme activity, inhibitor; human, liver microsomes): > 100 µM
C=C1CCC2C(C)(CO)C(=O)CCC2(C)C1CCC1=CCOC1=O (centres unmarked) — Ki (UGT2B7; enzyme activity, inhibitor): 4.2 µM
CN(CCC(=O)O)C(=O)c1ccc2c(c1)CC[C@@H]1[C@@H]2CC[C@]2(C)C(c3cncc(F)c3)=CC[C@@H]12 — IC50 (UGT2B7; enzyme activity, inhibitor): > 30 µM
C=C1CC[C@@H]2[C@](C)(CO)[C@H](O)CC[C@@]2(C)[C@@H]1CCC1=CCOC1=O — inhibition (UGT2B7; enzyme activity, inhibitor; 100 µM, pH 7.4): 95%
CC(C)=CCCC(C)c1ccc(C)cc1 (centres unmarked) — IC50 (UGT2B7; enzyme activity, inhibitor): > 200 µM
CNC(=O)[C@@]12C[C@@H]1[C@@H](n1cnc3c(NCCc4ccc(O)c(OC)c4)nc(C#Cc4ccco4)nc31)[C@H](O)[C@@H]2O — inhibition (KCNH2; ion current, inhibitor; 10 µM): > 50%
CC(=O)c1cc(C(=O)N[C@@H](C)Cn2ccc(-c3ccc(C#N)c(Cl)c3)n2)[nH]n1 — IC50 (UGT2B7; enzyme activity, inhibitor; human, liver microsomes): > 50 µM
CON=C(N)c1ccc(-c2ccc(-c3ccc(C(N)=NOC)cc3)o2)cc1 — Km (Cytochrome P450 4F2 (Homo sapiens, UniProt P78329); enzyme activity, substrate): 0.7 µM
C=C1CC[C@@H]2[C@](C)(CO[C@@H]3O[C@H](CO)[C@@H](O)[C@H](O)[C@H]3O)CCC[C@@]2(C)[C@@H]1CCC1=CCOC1=O — inhibition (UGT2B7; enzyme activity, inhibitor; 100 µM, pH 7.4): 42%
O=C(Nc1cccc(C(F)(F)F)c1)N1CCN(c2cccc(C(F)(F)F)c2)CC1 — inhibition (KCNH2; ion current, inhibitor, patch clamp; HEK293; 10 µM): 85%
